Screening data as filed in PubChem BioAssay.
E coli WT exp – growth inhibitors of E. coli BW25113 wild type; OD600 absorbance; growth inhibition, % at 100 µM; hit rate 0.15% among 98,000; AID 710;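 active = growth inhibition above about 50% at one test dose, limit read from the data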;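 also: growth measured after 20 h incubation at 37 °C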
PostGolgi yeast – growth inhibition of a yeast mutant, post-Golgi transport screen; hit rate 0.9% among 98,000; AID 739; inhibition, % at 10 µM; post-Golgi transport phenotypic cell assay;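 also: yeast cells grown in 1536-well plates; yeast grown about 18 h at 30C before absorbance read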
PostGolgi ctrl – yeast control strain growth, post-Golgi counter-screen; efflux-deficient yeast background strain, growth absorbance A615, 16 h; inhibition, % at 10 µM; hit rate 5% among 98,000; AID 738
HePTP inh – inhibitors of human HePTP phosphatase | AID 521 | P35236 | hit rate 0.64% among 110,000 | recombinant HePTP phosphatase activity, OD absorbance | inhibition, % at 20 µM; in the data active = inhibition above about 50%;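 also: plate controls were vehicle for no effect and reference inhibitor for full effect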
Target sequence (P35236 whole entry, looked up): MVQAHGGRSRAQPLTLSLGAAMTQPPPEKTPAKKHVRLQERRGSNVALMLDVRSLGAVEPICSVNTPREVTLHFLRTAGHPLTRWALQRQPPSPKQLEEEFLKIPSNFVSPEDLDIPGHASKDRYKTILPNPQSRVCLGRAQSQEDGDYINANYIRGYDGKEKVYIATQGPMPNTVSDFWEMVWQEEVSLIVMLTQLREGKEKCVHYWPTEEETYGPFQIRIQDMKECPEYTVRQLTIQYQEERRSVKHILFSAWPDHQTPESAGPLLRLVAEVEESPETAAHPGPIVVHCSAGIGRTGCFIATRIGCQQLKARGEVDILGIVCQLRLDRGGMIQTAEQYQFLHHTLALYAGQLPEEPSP
PLAP activator – human PLAP activation; purified PLAP enzyme, luminescent substrate read-out; hits give high values; activation fold at 20 µM; hit rate 1.2% among 96,000; AID 696; in the data active = activation fold above about 2
Ecoli tolC – growth inhibitors of E. coli BW25113 tolC mutant; AID 573; hit rate 2.2% among 65,000; growth inhibition, % at 10 µM (by protocol); OD615;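 active = growth inhibition at or above a cutoff equal to the mean over every tested compound plus 3 SD, cut at about 60% in these data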;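 also: growth measured after 20 h incubation at 37 °C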
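Test system: tolC-deleted E. coli BW25113; medium: LB with kanamycin 50 µg/mL; compound: single-point testing at 10 µM; incubation: 20 h compound exposure of bacteria at 37 °C; signal: OD at 615 nm; evaluation: growth inhibition in percent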
Active calls of the source: *; x = no result given. Rows were chosen to be rich in hits. Some 5.4% of all compounds tested hit in one or more screens of this group. Rule as the data show it, unless noted: active = inhibition above about 30%; inactive = the rest.

SMILES	E coli WT exp	PostGolgi yeast	PostGolgi ctrl	HePTP inh	PLAP activator	Ecoli tolC
CC(=O)Nc1ccc2cc(S(=O)(=O)O)cc(OS(=O)(=O)c3ccccc3)c2c1	x	x	x	8.8	x	x
Cc1noc(C)c1S(=O)(=O)Nc1ccc(C(=O)NC2CCCCC2)cc1	4.0	0.5	5.1	-1.8	1	13.2
Cc1[nH]c2ccccc2c1NC(=O)CN1CCN(c2cccc(C(F)(F)F)c2)CC1	6.0	5.4	28.3	-4.2	1.7	75.5*
O=c1c(-c2nnc(SCc3ccc(Cl)cc3Cl)o2)cccn1Cc1ccccc1	-21.0	-1.3	66.0*	x	1	x
O=S(=O)(N1CCCCC1)N1CCN(c2ccccc2F)CC1	0.0	14.5	-3.3	x	0.9	x
O=C(O)/C=C/c1cccc(N2C(=O)C=CC2=O)c1	x	x	x	88.7*	x	x
O=C(O)c1ccccc1NC(=O)C1CCCO1 (stereo unspecified)	1.0	-13.9	7.8	1.6	1	-15.2
COc1ccc(/C=N/NC(=O)c2ccoc2C)cc1COc1ccc(Cl)cc1	-12.0	10.6	48.5*	x	1.2	x
O=C(COc1ccc(Cl)cc1)Nc1ccc2oc(-c3ccccc3F)nc2c1	x	x	x	57.1*	x	x
CCCCN(CC)S(=O)(=O)c1ccc(C(=O)Nc2nnc(-c3ccccc3Cl)o2)cc1	-2.0	-8.5	5.9	9.2	1.7	100.0*
CC(=O)NC1=NC(=O)/C(=C/c2cc(C)n(-c3cccc(C(=O)O)c3)c2C)S1	x	x	x	100.9*	x	x
CCCCN(CC)S(=O)(=O)c1ccc(C(=O)Nc2nnc(COC)o2)cc1	5.0	2.5	15.2	-0.9	1.4	88.3*
COc1ccccc1N1CCN(C(=O)c2cc(-c3ccc(Cl)cc3)on2)CC1	-5.0	-2.8	39.6*	-2.9	1	53.6
COc1ccc(C2CC(=O)C3=C(C2)Nc2ccccc2NC3c2ccc(C(F)(F)F)cc2)cc1 (stereo unspecified)	x	x	x	-6.6	x	x
CCOC(=O)c1c(C)n(-c2ccc(OC)cc2)c2ccc(O)cc12	x	x	x	9.6	x	x
CCCCCn1c(SCC(=O)c2ccccc2)nc2cc(C(=O)NCc3ccco3)ccc2c1=O	1.0	-0.6	0.8	x	1	x
N#Cc1cn(CC(=O)NCc2cccnc2)c2ccccc12	9.0	0.2	19.1	5.4	0.8	-14.8
O=C(NCC(=O)N(c1ccccc1F)C(C(=O)NCC1CCCO1)c1ccccc1)c1ccco1 (stereo unspecified)	-9.0	-0.5	-0.6	-4.1	1.2	-11.9
CCN(CC)C(=O)COC(=O)c1cc(-c2ccc(OC)cc2)nc2ccccc12	-26.0	1.4	39.9*	x	1.7	x
O=C1NCC(Cn2c3ccccc3c3ccccc32)O1 (stereo unspecified)	x	x	x	103.9*	x	x
CC1=C(C#N)c2nc(N)c(C#N)c(C)c2/C1=C/c1ccc(-c2ccccc2[N+](=O)[O-])o1	x	x	x	81.0*	x	x
O=S(=O)(c1ccc2ccccc2c1)N1CCC(Cc2ccccc2)CC1	x	x	x	4.7	x	x
CCCCOc1ccc(/C=N/NC(=O)c2csc(C)c2C)cc1	-7.0	-1.6	35.3*	x	1.5	x
O=C(CSCc1ccc(Br)cc1)Nc1ccc(I)cc1	x	x	x	-4.0	x	x
CCC(C)N1CC(C(=O)NC2CCCCC2)CC1=O (stereo unspecified)	2.0	3.1	32.7*	8.5	1	-20.1
SMILES	E coli WT exp	PostGolgi yeast	PostGolgi ctrl	HePTP inh	PLAP activator	Ecoli tolC
CCCCn1c(N)c(N(CCC(C)C)C(=O)CSc2nnc3ccccn23)c(=O)[nH]c1=O	-2.0	3.4	7.1	10.8	0.9	-11.2
COc1ccc(S(=O)(=O)C(C#N)c2nc3ccccc3nc2N2CCCC(C)C2)cc1 (stereo unspecified)	-5.0	-7.0	10.4	13.7	1.4	68.1*
Cc1nn(C(=O)c2cccnc2)c(C)c1Sc1ccc(Br)cc1	15.0	18.9	32.5*	-5.6	1.3	x
N#Cc1ccc(CSc2nnc(COc3ccccc3)n2-c2ccccc2)cc1	-16.0	-3.5	21.1	x	1.3	x
O=C(Nc1nccs1)Oc1ccccc1	7.0	-4.8	36.6*	6.2	0.9	-19.3
c1ccc(CN2CCN(c3ncnc4nc[nH]c34)CC2)cc1	6.0	-2.4	13.3	10.3	2.1*	-13.8
Clc1cccc(Nc2c3c(nc4ncnn24)CCC3)c1	5.0	24.5	8.8	4.5	2*	9.2
O=C1c2ccccc2C(Nc2ccc3c(c2)OCCO3)N1c1ccc(Cl)cn1 (stereo unspecified)	0.0	1.2	35.1*	4.0	1	19.9
Cc1csc(NC(=O)C2CCCN(S(=O)(=O)c3ccc(Br)s3)C2)n1 (stereo unspecified)	-3.0	-2.2	20.1	10.1	1.5	71.0*
COc1cccc(CN2CCN(C(=O)c3cccc4ccccc34)CC2)c1	x	x	x	9.0	x	x
Cc1ccc(S(=O)(=O)NCCSCc2ccccc2)cc1	0.0	-1.1	16.5	x	x	x
O=C(NCCc1ccccc1F)C(=O)Nc1nccs1	-4.0	-10.5	30.3*	4.5	0.9	x
CCCc1nc2ccccc2c(C(=O)OCC(=O)Nc2cccc(S(=O)(=O)N3CCOCC3)c2)c1CC	-5.0	-2.2	4.4	x	1.2	x
COc1cc(OC)cc(-c2cc3nc(C)c(CCC(=O)NC(C)CCc4ccco4)c(C)n3n2)c1 (stereo unspecified)	-8.0	4.6	17.5	-0.7	1.7	20.1
CCOC(=O)c1ccc(-c2ccc(/C=C3\C(=O)NC(=O)C(C#N)=C3C)o2)cc1	x	x	x	-15.0	x	x
CC1=NN(c2ccc(Cl)c(Cl)c2)C(=O)/C1=C/c1ccco1	x	x	x	5.1	x	x
Oc1ccc2oc3c(c2c1)CCCC3	16.0	2.0	2.4	x	1.1	x
COC(=O)c1ccc(-c2ccc(/C=C3\C(=O)NN(c4ccccc4)C3=O)o2)cc1	x	x	x	4.1	x	x
CCOC(=O)C1NC(=O)CC1c1ccccc1 (stereo unspecified)	1.0	-3.6	1.1	x	1.1	x
COc1ccc(-c2onc(C)c2-c2ccc(C(=O)OC(C)C)o2)c(O)c1	-3.0	-0.5	37.4*	-4.4	1.3	100.0*
CC1/C(=N/O)C(CN(C)C)C2CC1C2(C)C (stereo unspecified)	6.0	-0.9	1.2	-2.4	0.8	-10.7
CN(C)S(=O)(=O)c1cccc(NC(=S)Nc2cc(Cl)cc(Cl)c2)c1	31.0	97.1*	84.1*	x	1.5	x
O=C(CCCN1C(=O)c2ccccc2C1=O)Nc1ccccc1C(=O)N1CCCC1	x	x	x	1.3	x	x
O=C(CN(c1ccccc1)S(=O)(=O)c1ccccc1[N+](=O)[O-])Nc1cc(Cl)cc(Cl)c1	x	x	x	4.7	x	x
CCOc1ccc(C=NN2CCN(c3ccccn3)CC2)cc1	x	x	x	3.5	x	x
O=C(CCCN1C(=O)c2ccccc2C1=O)Nc1ccccc1C(=O)N1CCCCC1	x	x	x	77.5*	x	x
c1ccc(-c2ccc(-c3cn4c(n3)CCC4)cc2)cc1	-2.0	0.3	32.7*	x	1.6	x
